Screening results from PubChem BioAssay.
A selection: hits, their analogues and other compounds. The true share with any hit is near 2.6%.
miR-122 sensor – miR-122 Renilla sensor signal increase in Huh7, primary screen, miR-122 inhibitor project, cell-based, single point, plate reader | Huh7 miR-122 Renilla luciferase sensor, 48 h; neutral wells = 0, positive control = 100 | actives 0.3% (n = 340,000) | activation (reporter increase), % at 12.5 µM;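 active = mean replicate activation score at least 90 and every replicate individually at or above 90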;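 also: higher luciferase means less miR-122 activity so hits act as miR-122 inhibitors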
Env fusion inh – inhibitors of HIV-1 Env-driven cell-cell fusion, primary screen, HeLa-JRFL effector, CEM21 target cells, luciferase. inhibition, % at 12.3 µM. actives 1.1% (n = 360,000). AID 651610, 2012;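 active = mean replicate inhibition score of at least 50 and every replicate individually at or above 50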
S100A4 inh HTS – inhibitors of S100A4-myosin IIA peptide binding, primary screen, biochemical, fluorescence polarization, TAMRA-MyoIIA peptide; actives 0.14% (n = 360,000); inhibition, % at 10.7 µM; AID 652163, 2013;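 active = mean inhibition of at least 70% across replicates, with every replicate also reaching that level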
Target sequence (P26447 whole entry, looked up): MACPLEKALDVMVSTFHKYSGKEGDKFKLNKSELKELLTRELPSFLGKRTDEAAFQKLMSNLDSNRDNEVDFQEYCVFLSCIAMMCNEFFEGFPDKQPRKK
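Test system – S100A4 monomer (human) · Compound – single-point compound testing · Schedule – 5 min incubation before reading · Probe or stimulus – TAMRA-labelled myosin IIA heavy-chain peptide probe, 5 nM · Benchmarks – neutral control DMSO, positive control TFP · Medium – Calcium-containing HEPES buffer, pH 7.2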
FN deposition inh – inhibitors of fibronectin matrix deposition, primary screen, AH1F cells, Alexa488-fibronectin fluorescence, plate reader | inhibition, % at 12.6 µM | actives 0.086% (n = 350,000) | AH1F fibroblasts, overnight;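 active = mean inhibition across replicates of 30% or more, regardless of how many single replicates reach that level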
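Assay system: AH1F fibroblasts / Quantity: 10000 cells per well / Medium: DMEM plus 2% serum, read in PBS / Reagent: labelled fibronectin 24 nM / Dosing: single dose, pinned / Times: 1 h cell attachment, overnight exposure to compound and label / Signal: fluorescence, ex 485 nm, em 525 nm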
Vif imaging – HIV Vif self-association inhibitors, primary screen, imaging, HEK293T, single point; HEK293T cells, Vif self-association by quenched fluorescence, 24 h; inhibition, % at 7.49 µM; actives 0.35% (n = 340,000); AID 602346, 2012; in the data active = inhibition above about 50%, passing the limit was not always enough
Ecoli rRNA inh – reduced GFP signal of wild-type E. coli, primary screen, bacterial rRNA inhibitor project, GFP/RFP fluorescence, OD600, single point. actives 1.6% (n = 350,000). E. coli WT GFP vs humanized-ribosome RFP mutants, 24 h; stronger effect = lower value; DMSO median 0, no signal -100. GFP signal change (wild-type ribosome), % (concentration not given with the values);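 active = significant combined selectivity score with lowered wild-type GFP, culture density cut under 30%, mutant RFP and density less affected; inactive = any of these conditions unmet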
A number is an active result; . = inactive; / = not tested or not shown; ! = repeats disagree; [ ] = another dose, or the depositor's remark.

SMILES | miR-122 sensor | Env fusion inh | S100A4 inh HTS | FN deposition inh | Vif imaging | Ecoli rRNA inh
CSc1cccc(NC(=O)CSc2nc3ccccc3o2)c1 | . | / | . | / | . | -25.0
O=C(C[N+]1(CC#Cc2ccccc2)CCOCC1)c1ccc(Cl)cc1 | / | . | . | . | . | -24
O=C(Nc1ccccc1)c1nc[nH]c1C(=O)NCCCCCCNC(=O)c1[nH]cnc1C(=O)Nc1ccccc1 | . | 57 | . | . | . | .
C[C@@H]1CNC(=O)c2c(C(=O)N(C)Cc3ccccc3)ncn21 | / | 137.1 | . | . | / | .
C[C@@H]1CN([C@H](C)CO)C(=O)c2cc(NC(=O)Cn3cnnn3)ccc2O[C@@H]1CN(C)S(=O)(=O)c1ccc(Cl)cc1 | . | . | . | / | / | .
CCOC(=O)c1ccccc1OCc1cc(/C=N/NC(=O)c2cccnc2)ccc1OC | / | . | . | . | . | .
CCCCOCCCNC(=O)C[C@H]1C[C@@]2(C(=O)OC)C(=C[C@H](C(C)(C)C)O[C@@H]2C)N(Cc2ccc3c(c2)OCO3)C1=O | / | 74 | . | . | / | .
CN1[C@@H]2c3ccc(/C=C/c4ccccc4)c(=O)n3C[C@H]1[C@H](CO)[C@H]2C(=O)NC1CCCCC1 | / | . | . | / | / | .
O=C(CNc1ccc(Br)cc1)c1ccccc1 | . | . | / | . | . | /
CC=Cc1ccc2n(c1=O)C[C@@H]1[C@@H](CO)[C@H](C(=O)N3CCOCC3)N(CC3CC3)[C@H]21 (mixture of isomers) | / | / | . | / | / | .
O=S1(=O)c2ccc(Br)cc2N2CCC[C@H]2CN1Cc1ccccc1 | 140.0 | . | . | . | . | .
CCSC1=C(C#N)C(c2ccc(Cl)cc2)C2=C(CCCC2=O)N1 (stereo not given) | . | 58 | / | . | . | /
CN1c2ccc(C3=CCCCC3)cc2[C@H]2[C@H](CCN2C(=O)C2CCCCC2)[C@H]1CO | / | . | . | . | / | .
Cn1c(=O)c2c(nc(SCC(=O)NCc3ccc4c(c3)OCO4)n2Cc2ccc(F)cc2)n(C)c1=O | . | 137 | / | . | . | /
Cc1ccc(S(=O)(=O)N2C[C@@H]3[C@H]4CC[C@H](C4)[C@@H]3[C@@H](C)[C@@H]2c2ccn(Cc3ccccc3)c2)cc1 | / | 62.6 | . | . | . | .
S=C(S)N1CCCC1 | . | . | . | . | 75 | /
CCN(CCCNC(=O)C1CCC(=O)N1Cc1ccccc1Cl)c1cccc(C)c1 (stereo not given) | . | . | / | / | . | /
C[C@@H]1CCCCO[C@@H](CN(C)Cc2ccc(C(F)(F)F)cc2)[C@@H](C)CN([C@H](C)CO)C(=O)c2cc(NC(=O)CCCCCC(=O)Nc3ccccc3N)ccc2O1 | / | / | . | / | / | .
C[C@@H]1CN([C@H](C)CO)C(=O)c2cc(NC(=O)Nc3cccc4ccccc34)ccc2O[C@@H](C)CCCCO[C@H]1CN(C)C | . | . | / | / | / | /
N=c1c2c(n(Cc3ccc(Cl)cc3)c3c1CCC3)CCC2 | . | / | . | / | . | -53
Cc1cc(C)c(O)c(-c2cc(C(=O)Nc3cccnc3)[nH]n2)c1 | / | . | . | . | . | -32.5
O=C(Nc1ccc(Cl)cn1)C1CCCN1S(=O)(=O)c1cccc2ccccc12 (stereo not given) | . | 70 | / | . | . | /
COc1ccc(NC(=S)NCCCN2CCN(C3CCCCC3)CC2)cc1 | . | 63 | . | . | . | .
COc1ccccc1N1CCN(C(=O)c2ccco2)CC1 | . | . | . | . | . | .
COCC(C)n1c(SCC(=O)NC(=O)Cc2ccccc2)nc2ccccc2c1=O (stereo not given) | 144 | . | . | . | . | .
SMILES | miR-122 sensor | Env fusion inh | S100A4 inh HTS | FN deposition inh | Vif imaging | Ecoli rRNA inh
O=C1CN(S(=O)(=O)c2ccc(Cl)cc2)c2ccccc2N1 | . | . | . | . | . | -22.0
Cc1nc2c(-c3ccc(F)cc3)c(C)nn2c(C)c1CCC(=O)NC(C)CCc1ccco1 (stereo not given) | . | 65.2 | . | . | / | .
CCC(=NC(C)c1ccccc1)c1c(O)n(C)c(=O)n(C)c1=O (stereo not given) | . | 60.2 | / | / | . | /
COC(=O)c1c(NC(=O)CN2CCC3(O)CCCCC3C2c2cc(OC)ccc2OC)sc(C)c1C (stereo not given) | / | 91 | / | . | . | /
COC(=O)[C@]12CCCCC=C1N(CCC1=CCCCC1)C(=O)[C@H](CC(=O)NCc1ccc(OC)c(OC)c1)C2 | / | 80 | . | . | / | .
CN1CCN(C(=O)C[C@@H]2C[C@H]3c4cc(NC(=O)Nc5ccccc5)ccc4O[C@H]3[C@@H](CO)O2)CC1 | . | . | / | . | / | .
O=C(CCc1ccc(S(=O)(=O)NCCc2ccccc2)cc1)N1CCN(Cc2ccc3c(c2)OCO3)CC1 | . | 77 | / | . | . | /
Cc1cccc(-c2noc(CN(C(=O)c3c(-c4ccccc4Cl)noc3C)C(C)C)n2)c1 | . | . | . | . | . | .
COCC1CN(CCc2ccc(F)cc2)S(=O)(=O)c2c(F)cccc2O1 (stereo not given) | / | . | . | . | / | -22.1
CCOC(=O)c1cccc(NC(=O)COc2ccc([N+](=O)[O-])cc2)c1 | . | . | / | . | . | /
CSCCC(NS(=O)(=O)c1ccc2c(c1)oc(=O)n2C)C(=O)NC1CCC(C)CC1 (stereo not given) | / | 60 | . | . | . | .
C[C@@H]1CN([C@@H](C)CO)C(=O)c2c(c3ccccc3n2C)-c2ccccc2CO[C@H]1CN(C)Cc1cccc(C(F)(F)F)c1 | / | 57[16.7 µM] | . | . | / | .
COc1cc(NC(=O)c2ccc([N+](=O)[O-])o2)ccc1NC(=O)c1ccco1 | . | . | . | . | . | -21.7
O=S(=O)(NCCc1csc(-c2cccnc2)n1)c1cccs1 | / | . | . | . | . | .
COc1ccc(NS(=O)(=O)c2cc(C(=O)OC(C)C(=O)N3CCOCC3)ccc2Cl)cc1 (stereo not given) | / | . | . | . | . | .
COc1ccc(C(CC(=O)N2CCCC(C)C2)c2c(OC)cc(OC)c3c(-c4ccccc4)cc(=O)oc23)cc1 (stereo not given) | 92 | . | . | . | . | .
O=C(c1ccc2c(c1)OCO2)N1CC(=O)N2[C@H](C1)[C@H](c1ccc(C#CC3CCCC3)cc1)[C@@H]2CO | / | / | / | / | / | .
O=C1CCCC2=C1C(c1ccccc1)C1C(=O)c3ccccc3C1=N2 (stereo not given) | / | . | / | . | . | /
CC(C)NC(=O)N(C)C[C@H]1Oc2ccc(NS(=O)(=O)c3cn(C)cn3)cc2CC(=O)N([C@@H](C)CO)C[C@@H]1C | . | . | . | / | / | .
COc1cccc(NC(=O)N(C)C[C@H]2OCc3ccccc3-c3ccccc3C(=O)N([C@@H](C)CO)C[C@@H]2C)c1 | / | / | / | . | / | .
